Measurements as given in publication PMC3134944 (Current Chemical Genomics, 2011).

Key:
purified his-GAPDHS = conditions: baculovirus/insect cell expressed his-GAPDHS ref 22; cited from earlier work
[1] = biological target: recombinant human GST-GAPDHS (Homo sapiens, UniProt O14556); assay: GAPDHS dose response / IC50 determination; type: biochemical
In short: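 IC50 against GST-GAPDHS used the single-point assay conditions with two-fold serial dilutions in DMSO, giving 10 final concentrations from 80 µM to […]. Percent inhibition at each concentration was fitted to a four-parameter variable-slope equation for IC50 and Hill slope. Some runs included 0.01% Tween-20 (final). Ligand efficiency and binding efficiency index were calculated from IC50.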

GAPDH isozymes = conditions: ref PMID: 12788228, PMID: 2353814; cited from earlier work

recombinant human GST-GAPDHS, sequence (O14556 69-408): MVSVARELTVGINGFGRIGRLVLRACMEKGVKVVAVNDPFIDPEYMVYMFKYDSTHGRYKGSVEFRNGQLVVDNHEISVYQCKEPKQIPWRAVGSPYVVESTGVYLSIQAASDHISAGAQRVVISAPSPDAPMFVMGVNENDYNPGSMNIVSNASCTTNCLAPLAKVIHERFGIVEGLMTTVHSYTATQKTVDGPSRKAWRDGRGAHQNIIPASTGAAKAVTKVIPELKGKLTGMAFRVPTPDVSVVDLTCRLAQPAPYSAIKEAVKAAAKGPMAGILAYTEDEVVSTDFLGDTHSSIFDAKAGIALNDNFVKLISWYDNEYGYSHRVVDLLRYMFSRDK

- IC50 ([1]; IC50, follow up, absence of Tween-20, dry powder, no detergent): 47 µM
- IC50 ([1]; IC50 in the presence of 0.01% Tween-20, dry powder, 0.01% Tween-20): 53 µM
Structure (SMILES): CC1=CC(=O)c2ccccc2C1=O [Menadione]
- active in Prestwick screen against his-GAPDHS (purified his-GAPDHS): identified as actives
- inhibitor of GAPDH isozymes in vivo (GAPDH isozymes): non-selective inhibitor
